Data: ChEMBL document CHEMBL1123747, “N-methyl derivatives of the 5-HT2 agonist 1-(4-bromo-2,5-dimethoxyphenyl)-2-aminopropane” (J Med Chem, 1987)
Calls of active or inactive are those of the source. No cut-off for these calls is given here.

How the values were obtained:
Rattus norvegicus [1] = species: Rattus norvegicus; test: The mean responses per minute during the 2.5 min extinction session in the stimulus-generation studies was calculated at dose 7.5 mg / kg; format: functional
Outline: (§1)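 Rats were trained on a two-lever drug-versus-saline discrimination (0.2 mg/kg ip training dose, VI 15-s, food reward). Challenge doses were given ip 15 min before a 2.5-min extinction test, in random order, to groups of 3–6 rats, with at least three training sessions between tests. Response rate is responses per minute over the extinction session.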

Rattus norvegicus [2] = species: Rattus norvegicus; test: The number of animals responding per number of animals receiving the drug(1/4) in the stimulus-generation studies was calculated at dose 8.5 mg / kg; format: functional
Outline: (§2)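 Male Sprague-Dawley rats were trained to discriminate 0.2 mg/kg ip training drug from saline (two levers, VI 15-s, milk reward). Test doses were given ip 15 min pre-session in random order to groups of 3–6. In the 2.5-min extinction session, rats making fewer than five total responses were counted as disrupted. N is animals responding over animals dosed.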

Rattus norvegicus [3] = species: Rattus norvegicus; test: The number of animals responding per number of animals receiving the drug(3/5) in the stimulus-generation studies was calculated at dose 7.8 mg / kg; format: functional; outline: as §2
Rattus norvegicus [4] = species: Rattus norvegicus; test: The number of animals responding per number of animals receiving the drug(3/5) in the stimulus-generation studies was calculated at dose 7.5 mg / kg; format: functional; outline: as §2
Rattus norvegicus [5] = species: Rattus norvegicus; test: The compound was tested for effective dose ( ED 50) against stimulus generation with rats trained to discriminate (R) (-)-DOB from saline.; format: functional
Outline: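 Male Sprague-Dawley rats (n = 6) on a two-lever operant task for sweetened milk, VI 15-s schedule. Trained to discriminate 0.2 mg/kg ip training drug from 1.0 mL/kg 0.9% saline, 15 min pre-session. Test doses were given ip in random order to groups of 3–6, with 15-min pretreatment and a 2.5-min extinction session. ED50 was calculated from dose-response data.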

Rattus norvegicus [6] = species: Rattus norvegicus; test: The number of responses made on the (R)(-)-DOB appropriate level as a percent of total responses made during the 2.5 min extinction session in the stimulus-generation studies was calculated at dose 6.0 mg / kg; format: functional
Outline: (§3)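 Male Sprague-Dawley rats (n = 6) were trained on a two-lever operant task for sweetened-milk reward to discriminate 0.2 mg/kg (R)-(-)-DOB-HCl ip from 1.0 mL/kg 0.9% saline, with a VI 15-s schedule and 15-min sessions. Test doses were given ip 15 min before a 2.5-min extinction session, in random order, to groups of 3-6 rats. Read-out was % drug-lever responses; fewer than five total responses counted as disrupted.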

Rattus norvegicus [7] = species: Rattus norvegicus; test: The number of responses made on the (R)(-)-DOB appropriate level, generation studies was calculated at dose 7.8 mg / kg; format: functional; outline: as §3
Rattus norvegicus [8] = species: Rattus norvegicus; test: The mean responses per minute during the 2.5 min extinction session in the stimulus-generation studies was calculated at dose 4.0 mg / kg; format: functional; outline: as §1
Rattus norvegicus [9] = species: Rattus norvegicus; test: The mean responses per minute during the 2.5 min extinction session in the stimulus-generation studies was calculated at dose 2.0 mg / kg; format: functional; outline: as §1
Rattus norvegicus [10] = species: Rattus norvegicus; test: The number of responses made on the (R)(-)-DOB appropriate level as a percent of total responses made during the 2.5 min extinction session in the stimulus-generation studies was calculated at dose 2.2 mg / kg; format: functional; outline: as §3
Rattus norvegicus [11] = species: Rattus norvegicus; test: The number of animals responding per number of animals receiving the drug(4/6) in the stimulus-generation studies was calculated at dose 4.0 mg / kg; format: functional; outline: as §3
Rattus norvegicus [12] = species: Rattus norvegicus; test: The number of responses made on the (R)(-)-DOB appropriate level, generation studies was calculated at dose 2.0 mg / kg; format: functional; outline: as §3
Rattus norvegicus [13] = species: Rattus norvegicus; test: The number of responses made on the (R)(-)-DOB appropriate level, generation studies was calculated at dose 4.0 mg / kg; format: functional; outline: as §3
[14] = target: T1, Serotonin 2 (5-HT2) receptor (Rattus norvegicus, UniProt P30994+P08909+P14842); test: Affinity towards [3H]- ketanserin-labeled 5-hydroxytryptamine 2 receptor sites in rat cortical homogenates
Outline: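 Label was 0.4 nM [3H]ketanserin, with 11 competitor concentrations run in triplicate and nonspecific binding defined by 1 μM cinanserin. Bound ligand was filtered onto glass fibre and counted by scintillation. IC50 came from nonlinear regression; Ki = IC50/(1+[D]/KD).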

Rattus norvegicus [15] = species: Rattus norvegicus; test: The number of responses made on the (R)(-)-DOB appropriate level, generation studies was calculated at dose 8.5 mg / kg; NR means not responding; format: functional, organism-based; parameters: dose 8.5 mg / kg; outline: as §3
[16] = target: T1, Serotonin 2 (5-HT2) receptor; test: Affinity towards [3H]- DOB -labeled 5-hydroxytryptamine 2 receptor sites in rat cortical homogenates
Rattus norvegicus [17] = species: Rattus norvegicus; test: The mean responses per minute during the 2.5 min extinction session in the stimulus-generation studies was calculated at dose 2.2 mg / kg; format: functional; outline: as §1
Rattus norvegicus [18] = species: Rattus norvegicus; test: The mean responses per minute during the 2.5 min extinction session in the stimulus-generation studies was calculated at dose 6.0 mg / kg; format: functional; outline: as §1
Rattus norvegicus [19] = test: The number of animals responding per number of animals receiving the drug in the stimulus-generation studies was calculated at dose 2.2 mg/kg; format: functional; outline: as §2
Rattus norvegicus [20] = species: Rattus norvegicus; test: The number of animals responding per number of animals receiving the drug(3/5) in the stimulus-generation studies was calculated at dose 6.0 mg / kg; format: functional; outline: as §2
Rattus norvegicus [21] = species: Rattus norvegicus; test: The number of animals responding per number of animals receiving the drug(3/4) in the stimulus-generation studies was calculated at dose 0.3 mg / kg; format: functional
Rattus norvegicus [22] = species: Rattus norvegicus; test: The number of responses made on the (R)(-)-DOB appropriate level, generation studies was calculated at dose 7.5 mg / kg; format: functional; outline: as §3
Rattus norvegicus [23] = species: Rattus norvegicus; test: The mean responses per minute during the 2.5 min extinction session in the stimulus-generation studies was calculated at dose 7.8 mg / kg; format: functional; outline: as §1

## COc1cc(CC(C)N(C)C)c(OC)cc1Br (stereo not drawn)
Rattus norvegicus [1]
  Response rate: 6.8
Rattus norvegicus [2]
  No. of animals responding/animals receiving drug: 1
Rattus norvegicus [3]
  No. of animals responding/animals receiving drug: 3
Rattus norvegicus [4]
  No. of animals responding/animals receiving drug: 3
Rattus norvegicus [5]
  ED50: 5.36 mg/kg
Rattus norvegicus [6]
  Responding: 38%
Rattus norvegicus [7]
  Responding: 86%
Rattus norvegicus [8]
  Response rate: 10.1
Rattus norvegicus [9]
  Response rate: 14.6
Rattus norvegicus [10]
  Responding: 6%
Rattus norvegicus [11]
  No. of animals responding/animals receiving drug: 4
Rattus norvegicus [12]
  Responding: 23%
Rattus norvegicus [13]
  Responding: 29%
[14]
  Ki: 380 nM
Rattus norvegicus [15]
  Responding: inactive
[16]
  Ki: 94 nM
Rattus norvegicus [17]
  Response rate: 14.8
Rattus norvegicus [18]
  Response rate: 8.1
Rattus norvegicus [19]
  No. of animals responding/animals receiving drug: 5
Rattus norvegicus [20]
  No. of animals responding/animals receiving drug: 3
Rattus norvegicus [21]
  No. of animals responding/animals receiving drug: 3
Rattus norvegicus [22]
  Responding: 64%
Rattus norvegicus [23]
  Response rate: 4.5
